The source of these data is ChEMBL document CHEMBL1131244, “New alkenyldiarylmethanes with enhanced potencies as anti-HIV agents which act as non-nucleoside reverse transcriptase inhibitors” (J Med Chem, 1998).

For assay [1], the target named is Human immunodeficiency virus type 1 reverse transcriptase (Human immunodeficiency virus 1, UniProt Q72547). The assay is described as follows: Inhibitory activity against human immunodeficiency virus (HIV) - 1 reverse transcriptase with rCdG as the template primer. The method, boiled down: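 Reactions stopped with ice-cold 10% trichloroacetate, filtered through GF/C membrane, washed with ethanol, radiolabel counted by Cerenkov counting. AZTTP and nevirapine as positive controls; IC50 reported.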

The subject of assay [2] is CEM-SS. In words: Inhibitory concentration for cytopathicity of HIV-1 RF in CEM-SS cells; NA means there was no observed inhibition of HIV-1 cytopathicity up to the cytotoxic concentration in uninfected cells. The class given is functional, cell-based. The method, boiled down: (§1)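 XTT cytoprotection assay in CEM-SS cells infected with HIV-1 RF, with uninfected cultures for cytotoxicity, in presence of fetal calf serum. Data as percent of uninfected drug-free control. EC50 is 50% protection from cytopathicity; CC50 is 50% cell death in uninfected cells; TI = CC50/EC50. Triplicates on each of two sister plates, plate EC50s averaged. Confirmed by supernatant RT and p24.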

For assay [3], the system named is CCRF-CEM. In words: The compound is evaluated for the cytotoxic concentration for the mock-infected CEM cells. Type of assay: functional. The settings on record: Homo sapiens. The method, boiled down:
as §1

Assay [4] has as its system CEM-SS. In words: The compound is evaluated for the therapeutic index, which is the CC50 divided by the EC50. The class given is functional. The method, boiled down:
as §1

Assay [5] relates to CEM-SS. In words: Inhibitory concentration for cytopathicity of HIV-1 in CEM-SS cells. The settings on record: Homo sapiens. The class given is functional, cell-based. In outline: as §1

Regarding `CC=C(c1cc(Br)c(OC)c(C(=O)OC)c1)c1cc(Br)c(OC)c(C(=O)OC)c1`, the IC50 in assay [1] was found to be 26 µM. Further, the EC50 result in assay [2] was “Not Active”. Besides, the midpoint of cytotoxicity in assay [3], the CC50, lay at 10 µM.
In assay [1], `COC(=O)c1cc(C(=CCCO)c2cc(Cl)c(OC)c(C(=O)OC)c2)cc(Cl)c1OC` came in with a half-maximal inhibitory concentration (IC50) above 100 µM. In addition, the TI in assay [4] amounted to 2. The molecule also displayed a 50% effective concentration (EC50) in assay [5] of 8.6 µM. Also, the CC50 in assay [3] came out at 16.8 µM.
`CC1(C)OC(=O)c2cc(C(=CCCO)c3cc(Cl)c4c(c3)C(=O)OC(C)(C)O4)cc(Cl)c2O1` returned a half-maximal inhibitory concentration (IC50) in assay [1] above 100 µM. In addition, the EC50 result in assay [2] is “Not Active”. For the same molecule, half-maximal cytotoxicity in assay [3] (CC50) was put at 18.8 µM.
The corresponding values for `COc1c(Cl)cc(C(=CCC(=O)O)c2cc(Cl)c(OC)c(C(=O)O)c2)cc1C(=O)O` are above 100 µM, “Not Active” and above 316 µM.
In assay [1], `COC(=O)c1cc(C(=CCCN)c2cc(Cl)c(OC)c(C(=O)OC)c2)cc(Cl)c1OC` returned an IC50 of 63 µM. Further, the EC50 result in assay [2] is recorded as “Not Active”. For the same molecule, the CC50 in assay [3] was found to be 15 µM.
The corresponding values for `CC1(C)OC(=O)c2cc(C(=CCCBr)c3cc(Cl)c4c(c3)C(=O)OC(C)(C)O4)cc(Cl)c2O1` are above 100 µM, “Not Active” and 176 µM.
For the molecule `COC(=O)c1cc(C(=CC(=O)O)c2cc(Cl)c(OC)c(C(=O)OC)c2)cc(Cl)c1OC`, the IC50 in assay [1] was above 100 µM. For the same molecule, the half-maximal effective concentration (EC50) result in assay [2] is recorded as “Not Active”. In assay [3], this molecule registered a 50% cytotoxic concentration (CC50) of 48 µM.
Taken in the same sequence, the figures for `COC=C(c1cc(Br)c(OC)c(C(=O)OC)c1)c1cc(Br)c(OC)c(C(=O)OC)c1` were above 100 µM, “Not Active” and 22 µM.
The corresponding values for `COC(=O)c1cc(C(=CCCCC(=O)O)c2cc(Cl)c(OC)c(C(=O)OC)c2)cc(Cl)c1OC` are above 100 µM, “Not Active” and 100 µM.
Taken in the same sequence, the figures for `CCCCCC=C(c1cc(I)c(OC)c(C(=O)OC)c1)c1cc(I)c(OC)c(C(=O)OC)c1` were 11 µM, “Not Active” and above 316 µM.
Molecule `COC(=O)c1cc(C(=CCCOS(C)(=O)=O)c2cc(Cl)c(OC)c(C(=O)OC)c2)cc(Cl)c1OC` gave a 50% inhibitory concentration (IC50) in assay [1] of 96 µM. The half-maximal effective concentration (EC50) result in assay [2] was “Not Active”. This molecule also registered a half-maximal cytotoxic concentration (CC50) in assay [3] of 6.9 µM.
Turning to `COC(=O)c1cc(C(=CCCCCO)c2cc(Cl)c(OC)c(C(=O)OC)c2)cc(Cl)c1OC`, the half-maximal effective concentration (EC50) entry in assay [2] was “Not Active”. Besides, the midpoint of cytotoxicity in assay [3], the CC50, lay at 10.2 µM.
In assay [1], `COC(=O)c1cc(C(=CCCO)c2cc(Br)c(OC)c(C(=O)OC)c2)cc(Br)c1OC` returned an IC50 of 31.6 µM. The TI in assay [4] is on record as above 52. Moreover, in assay [5], the midpoint of the response, the EC50, lay at 6 µM. In assay [3], this molecule gave a CC50 above 316 µM.
The molecule `C=C(c1cc(Br)c(OC)c(C(=O)OC)c1)c1cc(Br)c(OC)c(C(=O)OC)c1` registered an IC50 in assay [1] above 100 µM. Also, the 50% effective concentration (EC50) entry in assay [2] is reported as “Not Active”. In assay [3], this molecule displayed a CC50 of 316 µM.
On to `COc1c(Cl)cc(C(=CCCCC(=O)O)c2cc(Cl)c(OC)c(C(=O)O)c2)cc1C(=O)O`, for which the IC50 in assay [1] is above 100 µM. Further, the TI in assay [4] stood at 1.7. In assay [5], this molecule came in with an EC50 of 180 µM. The molecule also yielded a CC50 in assay [3] above 316 µM.
`COC(=O)c1cc(C(=CCCN=[N+]=[N-])c2cc(Br)c(OC)c(C(=O)OC)c2)cc(Br)c1OC` yielded an IC50 in assay [1] of 94 µM. In assay [4], the TI is recorded as above 278. A half-maximal effect in assay [5] (EC50) was put at 1.1 µM. The molecule further gave a half-maximal cytotoxic concentration (CC50) in assay [3] above 316 µM.
In assay [1], `COC(=O)C=C(c1cc(Cl)c(OC)c(C(=O)OC)c1)c1cc(Cl)c(OC)c(C(=O)OC)c1` yielded a concentration for half-maximal inhibition (IC50) of 16 µM. In addition, the concentration for a half-maximal effect (EC50) entry in assay [2] was “Not Active”. Moreover, half-maximal cytotoxicity in assay [3] (CC50) was put at 25 µM.
Molecule `CCCCCC=C(c1ccc(OC)c(C(=O)OC)c1)c1ccc(OC)c(C(=O)OC)c1` came in with an IC50 in assay [1] of 3.2 µM. In addition, in assay [2], the half-maximal effective concentration (EC50) entry is “Not Active”. The molecule also returned a CC50 in assay [3] of 14 µM.
Taken in the same sequence, the figures for `COC(=O)c1cc(C(=CC(=O)OC(C)(C)C)c2cc(Cl)c(OC)c(C(=O)OC)c2)cc(Cl)c1OC` were above 100 µM, “Not Active” and above 100 µM.
Taken in the same sequence, the figures for `CCCCCC1OC1(c1cc(Br)c(OC)c(C(=O)OC)c1)c1cc(Br)c(OC)c(C(=O)OC)c1` (stereo not drawn) were 5.6 µM, “Not Active” and above 100 µM.
